Active and inactive are the calls of the source. The calls are words filed in the database; no cut-off is given here.
How the values were obtained:
Triticum aestivum [1] = assay: Stimulation of hypocotyl length of Triticum aestivum cv. Cortex (wheat) at 0.1 mM or 1 mM after 5 days relative to untreated control; type: functional
In short: (§1)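 Wheat: 10 seeds per dish on filter paper with 5 mL test solution, 5 days in the dark at 25 °C, 10 replicates per concentration. Stock test solutions were 10^-3 or 10^-4 M in 10 mM MES, with lower levels made by dilution, all at pH 6.0. Parallel controls were run. Output is % difference from control.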

Allium cepa [2] = assay: Stimulation of germination of Allium cepa cv. Valenciana (onion) at 0.1 mM or 1 mM after 5 days relative to untreated control; type: functional
Triticum aestivum [3] = assay: Stimulation of root length of Triticum aestivum cv. Cortex (wheat) at 0.1 mM or 1 mM after 5 days relative to untreated control; type: functional; in short: as §1
Allium cepa [4] = assay: Inhibition of root length of Allium cepa cv. Valenciana (onion) at 0.1 mM or 1 mM after 5 days relative to untreated control; type: functional
Solanum lycopersicum [5] = assay: Stimulation of root length of Solanum lycopersicum cv. Tres Cantos (tomato) at 0.1 mM or 1 mM after 5 days relative to untreated control; type: functional
In short: (§2)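 Lettuce and tomato seeds, 25 per dish on filter paper, received 5 mL test solution. Incubation was 5 days in the dark at 25 °C, with four replicates per concentration. Solutions were made at 10^-3 or 10^-4 M in 10 mM MES, diluted serially, and adjusted to pH 6.0. Parallel controls were run. Results are % difference from control.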

Solanum lycopersicum [6] = assay: Inhibition of hypocotyl length of Solanum lycopersicum cv. Tres Cantos (tomato) at 0.1 mM or 1 mM after 5 days relative to untreated control; type: functional; in short: as §2
Lactuca sativa [7] = assay: Inhibition of hypocotyl length of Lactuca sativa cv. Roman (lettuce) at 0.1 mM or 1 mM after 5 days relative to untreated control; type: functional; in short: as §2
Allium cepa [8] = assay: Stimulation of hypocotyl length of Allium cepa cv. Valenciana (onion) at 0.1 mM or 1 mM after 7 days relative to untreated control
Triticum aestivum [9] = assay: Inhibition of germination of Triticum aestivum cv. Cortex (wheat) at 0.1 mM or 1 mM after 5 days relative to untreated control; type: functional; in short: as §1
Lactuca sativa [10] = assay: Inhibition of root length of Lactuca sativa cv. Roman (lettuce) at 0.1 mM or 1 mM after 5 days relative to untreated control; type: functional; in short: as §2
Triticum aestivum [11] = assay: Stimulation of germination of Triticum aestivum cv. Cortex (wheat) at 0.1 mM or 1 mM after 5 days relative to untreated control; type: functional; in short: as §1
Lepidium sativum [12] = assay: Inhibition of root length of Lepidium sativum at 0.1 mM or 1 mM after 4 days relative to untreated control
Lepidium sativum [13] = assay: Inhibition of hypocotyl length of Lepidium sativum at 0.1 mM or 1 mM after 5 days relative to untreated control; type: functional
Lactuca sativa [14] = assay: Inhibition of germination of Lactuca sativa cv. Roman (lettuce) at 0.1 mM or 1 mM after 5 days relative to untreated control; type: functional; in short: as §2
Triticum aestivum [15] = assay: Inhibition of root length of Triticum aestivum cv. Cortex (wheat) at 0.1 mM or 1 mM after 5 days relative to untreated control; type: functional; in short: as §1
Solanum lycopersicum [16] = assay: Inhibition of root length of Solanum lycopersicum cv. Tres Cantos (tomato) at 0.1 mM or 1 mM after 5 days relative to untreated control; type: functional; in short: as §2
Lepidium sativum [17] = assay: Stimulation of hypocotyl length of Lepidium sativum at 0.1 mM or 1 mM after 5 days relative to untreated control; type: functional
Triticum aestivum [18] = assay: Inhibition of hypocotyl length of Triticum aestivum cv. Cortex (wheat) at 0.1 mM or 1 mM after 5 days relative to untreated control; type: functional; in short: as §1
Lactuca sativa [19] = assay: Stimulation of germination of Lactuca sativa cv. Roman (lettuce) at 0.1 mM or 1 mM after 5 days relative to untreated control; type: functional; in short: as §2
Allium cepa [20] = assay: Stimulation of root length of Allium cepa cv. Valenciana (onion) at 0.1 mM or 1 mM after 7 days relative to untreated control
Lactuca sativa [21] = assay: Stimulation of root length of Lactuca sativa cv. Roman (lettuce) at 0.1 mM or 1 mM after 5 days relative to untreated control; type: functional; in short: as §2
Solanum lycopersicum [22] = assay: Stimulation of germination of Solanum lycopersicum cv. Tres Cantos (tomato) at 0.1 mM or 1 mM after 5 days relative to untreated control; type: functional; in short: as §2
Lepidium sativum [23] = assay: Inhibition of germination of Lepidium sativum at 0.1 mM or 1 mM after 4 days relative to untreated control
Allium cepa [24] = assay: Inhibition of germination of Allium cepa cv. Valenciana (onion) at 0.1 mM or 1 mM after 5 days relative to untreated control; type: functional
Solanum lycopersicum [25] = assay: Stimulation of hypocotyl length of Solanum lycopersicum cv. Tres Cantos (tomato) at 0.1 mM or 1 mM after 5 days relative to untreated control; type: functional; in short: as §2
Lepidium sativum [26] = assay: Stimulation of root length of Lepidium sativum at 0.1 mM or 1 mM after 5 days relative to untreated control; type: functional
Allium cepa [27] = assay: Inhibition of hypocotyl length of Allium cepa cv. Valenciana (onion) at 0.1 mM or 1 mM after 7 days relative to untreated control
Solanum lycopersicum [28] = assay: Inhibition of germination of Solanum lycopersicum cv. Tres Cantos (tomato) at 0.1 mM or 1 mM after 5 days relative to untreated control; type: functional; in short: as §2
Lactuca sativa [29] = assay: Stimulation of hypocotyl length of Lactuca sativa cv. Roman (lettuce) at 0.1 mM or 1 mM after 5 days relative to untreated control; type: functional; in short: as §2
Allium cepa [30] = assay: Stimulation of root length of Allium cepa cv. Valenciana (onion) at 0.1 mM or 1 mM after 5 days relative to untreated control; type: functional
Allium cepa [31] = assay: Stimulation of germination of Allium cepa cv. Valenciana (onion) at 0.1 mM or 1 mM after 7 days relative to untreated control
Lepidium sativum [32] = assay: Inhibition of germination of Lepidium sativum at 0.1 mM or 1 mM after 5 days relative to untreated control; type: functional
Allium cepa [33] = assay: Inhibition of hypocotyl length of Allium cepa cv. Valenciana (onion) at 0.1 mM or 1 mM after 5 days relative to untreated control; type: functional
Lepidium sativum [34] = assay: Inhibition of hypocotyl length of Lepidium sativum at 0.1 mM or 1 mM after 4 days relative to untreated control
Lepidium sativum [35] = assay: Inhibition of germination of Lepidium sativum at 0.1 mM or 1 mM after 4 days relative to untreated control; design: scale not given: the % may be the effect or the level left
Allium cepa [36] = assay: Stimulation of hypocotyl length of Allium cepa cv. Valenciana (onion) at 0.1 mM or 1 mM after 5 days relative to untreated control; type: functional

SMILES	Activity (Triticum aestivum [1])	Activity (Allium cepa [2])	Activity (Triticum aestivum [3])	inhibition (Allium cepa [4])	Activity (Solanum lycopersicum [5])	inhibition (Solanum lycopersicum [6])	inhibition (INH) (Lactuca sativa [7])	inhibition (INH) (Triticum aestivum [9])	Activity (Triticum aestivum [11])	Activity (Lepidium sativum [17])	Activity (Lactuca sativa [19])	Activity (Lactuca sativa [21])	Activity (Solanum lycopersicum [22])	inhibition (Allium cepa [24])	Activity (Solanum lycopersicum [25])	Activity (Lepidium sativum [26])	Activity (Lactuca sativa [29])	inhibition (INH) (Lactuca sativa [10])	inhibition (INH) (Triticum aestivum [15])	inhibition (INH) (Triticum aestivum [18])	further results
C=C1CC[C@H]2C(=C)CC[C@@H]3[C@H](OC(=O)[C@]3(O)CO)[C@@H]12	inactive	inactive	inactive	inactive	inactive	inactive	<20%	<20%	<20%	inactive	inactive	inactive	<20%	inactive	inactive	inactive	<20%				Activity (Allium cepa [8]): inactive; inhibition (Lactuca sativa [10]): inactive; inhibition (Lepidium sativum [12]): inactive; inhibition (Lepidium sativum [13]): inactive; inhibition (Lactuca sativa [14]): inactive; inhibition (Triticum aestivum [15]): inactive; inhibition (Solanum lycopersicum [16]): inactive; inhibition (Triticum aestivum [18]): inactive; Activity (Allium cepa [20]): inactive; Activity (Lepidium sativum [23]): inactive; inhibition (Lepidium sativum [23]): inactive; inhibition (Allium cepa [27]): inactive; inhibition (INH) (Solanum lycopersicum [28]): <20%
C=C1C(=O)O[C@H]2[C@H]1C[C@@H](O)C(=C)[C@@H]1C[C@@H](O)C(=C)[C@@]12O	20%	inactive	20%	inactive	inactive	inactive	<20%		inactive	inactive	inactive	20%	<20%	inactive	inactive	inactive	<20%	20%	20%	20%	Activity (Allium cepa [8]): inactive; inhibition (Triticum aestivum [9]): inactive; inhibition (Lepidium sativum [12]): inactive; inhibition (Lepidium sativum [13]): inactive; inhibition (Lactuca sativa [14]): inactive; inhibition (Solanum lycopersicum [16]): inactive; Activity (Allium cepa [20]): inactive; Activity (Lepidium sativum [23]): inactive; inhibition (Lepidium sativum [23]): inactive; inhibition (Allium cepa [27]): inactive; inhibition (INH) (Solanum lycopersicum [28]): <20%
C=C1CC[C@H]2C(=C)CC[C@@H]3[C@H](OC(=O)[C@H]3CO)[C@@H]12	20%		20%		>40%			<=20%	<=20%	>40%	<20%	20%	inactive	inactive	>40%	>40%	inactive	20%	20%	20%	inhibition (INH) (Allium cepa [4]): >40%; inhibition (INH) (Solanum lycopersicum [6]): >40%; inhibition (Lactuca sativa [7]): inactive; inhibition (INH) (Lepidium sativum [12]): >40%; inhibition (INH) (Lactuca sativa [14]): <20%; Activity (Allium cepa [30]): >40%; inhibition (INH) (Solanum lycopersicum [16]): >40%; Activity (Allium cepa [31]): inactive; inhibition (INH) (Lepidium sativum [32]): <20%; inhibition (INH) (Allium cepa [33]): >40%; inhibition (INH) (Lepidium sativum [34]): >40%; Activity (Lepidium sativum [35]): <20%; Activity (Allium cepa [36]): >40%; inhibition (Solanum lycopersicum [28]): inactive
COc1nc(C)nc(NC(=O)NS(=O)(=O)c2ccccc2OCCCl)n1 [LOGRAN]	20%		20%		>40%		>40%	20%	20%	>40%	>40%	>40%	inactive	inactive	>40%	>40%	>40%	>40%	20%	20%	inhibition (INH) (Allium cepa [4]): >40%; inhibition (INH) (Solanum lycopersicum [6]): >40%; inhibition (INH) (Lepidium sativum [12]): >40%; inhibition (INH) (Lactuca sativa [14]): >40%; Activity (Allium cepa [30]): >40%; inhibition (INH) (Solanum lycopersicum [16]): >40%; Activity (Allium cepa [31]): inactive; inhibition (INH) (Lepidium sativum [32]): 20%; inhibition (INH) (Allium cepa [33]): >40%; inhibition (INH) (Lepidium sativum [34]): >40%; Activity (Lepidium sativum [35]): 20%; Activity (Allium cepa [36]): >40%; inhibition (Solanum lycopersicum [28]): inactive
C=C1[C@@H]2[C@H]3OC(=O)C(=C)[C@@H]3CCC(=C)[C@@H]2C[C@H]1O [ISOZALUZANIN C]	20%		>40%		>40%		<20%	20%	20%	>40%	<20%	inactive	20%	inactive	>40%	>40%	<20%		>40%	20%	inhibition (INH) (Allium cepa [4]): >40%; inhibition (INH) (Solanum lycopersicum [6]): >40%; inhibition (Lactuca sativa [10]): inactive; inhibition (INH) (Lepidium sativum [12]): >40%; inhibition (INH) (Lactuca sativa [14]): <20%; Activity (Allium cepa [30]): >40%; inhibition (INH) (Solanum lycopersicum [16]): >40%; Activity (Allium cepa [31]): inactive; inhibition (INH) (Lepidium sativum [32]): >40%; inhibition (INH) (Allium cepa [33]): >40%; inhibition (INH) (Lepidium sativum [34]): >40%; Activity (Lepidium sativum [35]): >40%; Activity (Allium cepa [36]): >40%; inhibition (INH) (Solanum lycopersicum [28]): 20%
C=C1CC[C@H]2[C@H](C)C(=O)O[C@@H]2[C@@]2(O)C(=C)[C@H](O)C[C@@H]12	20%	inactive	inactive	inactive	inactive	inactive	20%		inactive	inactive	inactive	<20%	inactive	inactive	inactive	inactive	20%	<20%		20%	Activity (Allium cepa [8]): inactive; inhibition (Triticum aestivum [9]): inactive; inhibition (Lepidium sativum [12]): inactive; inhibition (Lepidium sativum [13]): inactive; inhibition (Lactuca sativa [14]): inactive; inhibition (Triticum aestivum [15]): inactive; inhibition (Solanum lycopersicum [16]): inactive; Activity (Allium cepa [20]): inactive; Activity (Lepidium sativum [23]): inactive; inhibition (Lepidium sativum [23]): inactive; inhibition (Allium cepa [27]): inactive; inhibition (Solanum lycopersicum [28]): inactive
